In general, IC90 refers to the concentration at which the effect reaches the 90% level. What is called IC50 is the concentration needed to halve the response being measured.

The first assay concerns Human betaherpesvirus 5. Description: Compound was evaluated for antiviral activity against HCMV virus using yield reduction assay. The format is functional.
Conditions: not given
The essentials:
(§1)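 HFF cells in 96-well plates inoculated with HCMV at moi 0.5–1 pfu/cell. Compound in duplicate at 100 to 0.14 μM (1:3 serial dilutions), 7 days at 37 °C, then one freeze–thaw. Progeny titred by serial 1:3 dilution onto fresh HFF monolayers with plaque counting. IC90 from linear regression vs log concentration; ganciclovir control.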
As for `OC[C@H]1O[C@H](n2c(Br)nc3cc(Cl)c(Cl)cc32)[C@@H](O)[C@H]1O` (stereo in doubt; 4b), it took 65 µM to reach the 90% level (IC90).

A further assay deals with Human alphaherpesvirus 1. Description: Antiviral activity evaluated by its ability to inhibit the KOS strain of herpes simplex virus type-1 (HSV-1).ELISA was used.
Conditions: not given
For orientation: In an ELISA, binding on a coated surface is turned into a signal by an enzyme label.
Regarding `OC[C@H]1O[C@H](n2c(Br)nc3cc(Cl)c(Cl)cc32)[C@@H](O)[C@H]1O` (stereo in doubt; 4b), the IC50 worked out at 50 µM.

The species entered for another assay is Homo sapiens. Description: Compound was evaluated for the cytotoxicity scored on HFF cells at time of HCMV plaque enumeration.
Conditions: not given
The format is functional. The essentials:
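Stationary HFF cells not affected by virus, inspected microscopically for visual cytotoxicity at the time of HCMV plaque counting (7 days, 37 °C). Duplicate experiments.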
For the molecule `OC[C@H]1O[C@@H](n2c(Cl)nc3cc(Cl)c(Cl)cc32)[C@H](O)[C@@H]1O`, half-maximal inhibition (IC50) was put at 190 µM.

Consider `C[C@H]1O[C@@H](n2c(Cl)nc3cc(Cl)c(Cl)cc32)[C@H](O)[C@@H]1O`, for which it took 45 µM to reach half-maximal inhibition (IC50).

Regarding `CCCNc1nc2cc(Cl)c(Cl)cc2n1[C@@H]1O[C@H](CO)[C@@H](O)[C@H]1O`, the IC50 was more than 100 µM.

On to `C[C@H]1O[C@@H](n2c(Br)nc3cc(Cl)c(Cl)cc32)[C@H](O)[C@@H]1O`, for which the IC50 was 100 µM.

`OC[C@H]1O[C@H](n2c(Br)nc3cc(Cl)c(Cl)cc32)[C@@H](O)[C@H]1O` (stereo in doubt; 4b) yielded an IC50 of more than 100 µM.

Consider `C[C@@H]1O[C@@H](n2c(Br)nc3cc(Cl)c(Cl)cc32)[C@H](O)[C@@H]1O`, for which the IC50 stood at 32 µM.

For the molecule `C[C@@H]1O[C@@H](n2c(Cl)nc3cc(Cl)c(Cl)cc32)[C@H](O)[C@@H]1O`, half-maximal inhibition (IC50) required 32 µM.

Take `OC[C@H]1O[C@H](n2c(Cl)nc3cc(Cl)c(Cl)cc32)[C@@H](O)[C@H]1O`: the IC50 was more than 100 µM.

In the case of `O=C(O)P(=O)(O)O` [FOSCARNET], the IC50 is more than 100 µM.

In turn, `CSc1nc2cc(Cl)c(Cl)cc2n1[C@@H]1O[C@H](CO)[C@@H](O)[C@H]1O` came in with an IC50 of more than 100 µM.

The subject of the next assay is Human alphaherpesvirus 1. Description: Antiviral activity evaluated by their ability to inhibit the KOS strain of herpes simplex virus type-1 (HSV-1).ELISA was used.
Conditions: not given
As to `OC[C@H]1O[C@@H](n2c(Cl)nc3cc(Cl)c(Cl)cc32)[C@H](O)[C@@H]1O`, the IC50 was more than 100 µM.

Turning to `C[C@H]1O[C@@H](n2c(Cl)nc3cc(Cl)c(Cl)cc32)[C@H](O)[C@@H]1O`, the IC50 worked out at 60 µM.

The molecule `CCCNc1nc2cc(Cl)c(Cl)cc2n1[C@@H]1O[C@H](CO)[C@@H](O)[C@H]1O` showed an IC50 of more than 100 µM.

Regarding `C[C@H]1O[C@@H](n2c(Br)nc3cc(Cl)c(Cl)cc32)[C@H](O)[C@@H]1O`, 50 µM corresponded to half-maximal inhibition (IC50).

In turn, `C[C@@H]1O[C@@H](n2c(Br)nc3cc(Cl)c(Cl)cc32)[C@H](O)[C@@H]1O` showed an IC50 of more than 100 µM.

Molecule `C[C@@H]1O[C@@H](n2c(Cl)nc3cc(Cl)c(Cl)cc32)[C@H](O)[C@@H]1O` registered an IC50 of 20 µM.

In turn, `OC[C@H]1O[C@H](n2c(Cl)nc3cc(Cl)c(Cl)cc32)[C@@H](O)[C@H]1O` showed an IC50 of 90 µM.

On to `CSc1nc2cc(Cl)c(Cl)cc2n1[C@@H]1O[C@H](CO)[C@@H](O)[C@H]1O`, for which the IC50 is more than 100 µM.

Another assay has as its system Human betaherpesvirus 5. Description: Compound was evaluated for its antiviral activity against HCMV virus using Yield reduction assay.
Conditions: not given
`OC[C@H]1O[C@@H](n2c(Cl)nc3cc(Cl)c(Cl)cc32)[C@H](O)[C@@H]1O` returned an IC90 of 3.4 µM.

As to `C[C@H]1O[C@@H](n2c(Cl)nc3cc(Cl)c(Cl)cc32)[C@H](O)[C@@H]1O`, the IC90 was 8 µM.

`CCCNc1nc2cc(Cl)c(Cl)cc2n1[C@@H]1O[C@H](CO)[C@@H](O)[C@H]1O` yielded an IC90 of 17 µM.

Regarding `C[C@H]1O[C@@H](n2c(Br)nc3cc(Cl)c(Cl)cc32)[C@H](O)[C@@H]1O`, the 90% effect level (IC90) was put at 12 µM.

Turning to `C[C@@H]1O[C@@H](n2c(Br)nc3cc(Cl)c(Cl)cc32)[C@H](O)[C@@H]1O`, the IC90 was determined as 2 µM.

On to `C[C@@H]1O[C@@H](n2c(Cl)nc3cc(Cl)c(Cl)cc32)[C@H](O)[C@@H]1O`, for which the 90% effect level (IC90) was put at 0.2 µM.

The molecule `OC[C@H]1O[C@H](n2c(Cl)nc3cc(Cl)c(Cl)cc32)[C@@H](O)[C@H]1O` had an IC90 of more than 100 µM.

In turn, `CSc1nc2cc(Cl)c(Cl)cc2n1[C@@H]1O[C@H](CO)[C@@H](O)[C@H]1O` gave an IC90 of more than 100 µM.

Another assay concerns Human betaherpesvirus 5. Description: Antiviral activity assayed by ability to inhibit Towne strain of HCMV virus.
Conditions: not given
The format is functional, organism-based. The essentials: (§2)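 HFF monolayers in 24-well dishes infected with about 100 pfu HCMV/cm² (Towne or AD169). After adsorption, compound in growth medium at four to eight concentrations, duplicate wells, 7 days at 37 °C. Crystal violet stain, microscopic plaques counted, percent reduction vs no drug. IC50 from regression on log concentration; ganciclovir control.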
`OC[C@H]1O[C@@H](n2c(Cl)nc3cc(Cl)c(Cl)cc32)[C@H](O)[C@@H]1O` returned an IC50 of 18 µM.

Staying with this assay, now noted: Human betaherpesvirus 5.
Consider `C[C@H]1O[C@@H](n2c(Cl)nc3cc(Cl)c(Cl)cc32)[C@H](O)[C@@H]1O`, for which 32 µM corresponded to half-maximal inhibition (IC50).

In the case of `CCCNc1nc2cc(Cl)c(Cl)cc2n1[C@@H]1O[C@H](CO)[C@@H](O)[C@H]1O`, the IC50 is 60 µM.

On to `C[C@H]1O[C@@H](n2c(Br)nc3cc(Cl)c(Cl)cc32)[C@H](O)[C@@H]1O`, for which the 50% inhibitory concentration (IC50) stood at 32 µM.

Molecule `OC[C@H]1O[C@H](n2c(Br)nc3cc(Cl)c(Cl)cc32)[C@@H](O)[C@H]1O` (stereo in doubt; 4b) showed an IC50 of 6 µM.

`C[C@@H]1O[C@@H](n2c(Br)nc3cc(Cl)c(Cl)cc32)[C@H](O)[C@@H]1O` came in with an IC50 of 0.4 µM.

Molecule `C[C@@H]1O[C@@H](n2c(Cl)nc3cc(Cl)c(Cl)cc32)[C@H](O)[C@@H]1O` came in with an IC50 of 0.2 µM.

Take `OC[C@H]1O[C@H](n2c(Cl)nc3cc(Cl)c(Cl)cc32)[C@@H](O)[C@H]1O`: the IC50 is 18 µM.

`CSc1nc2cc(Cl)c(Cl)cc2n1[C@@H]1O[C@H](CO)[C@@H](O)[C@H]1O` registered a 50% inhibitory concentration (IC50) of more than 100 µM.

For a further assay, the system named is KB. Description: Compound was evaluated for the cytotoxicity by the inhibition of KB cell growth. It is filed as functional, cell-based. As to conditions: Homo sapiens. The method, boiled down: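 KB cells plated at 3000–5000 cells/well and incubated overnight. Compound added in quadruplicate at six to eight concentrations, 48 h at 37 °C under CO₂, spanning two population doublings. Ethanol fixation, 0.1% crystal violet stain, dye eluted with acidified ethanol, absorbance at 570 nm. IC50 by regression on log concentration; 2-acetylpyridine thiosemicarbazone control.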
Regarding `OC[C@H]1O[C@@H](n2c(Cl)nc3cc(Cl)c(Cl)cc32)[C@H](O)[C@@H]1O`, the IC50 is more than 100 µM.

With `C[C@H]1O[C@@H](n2c(Cl)nc3cc(Cl)c(Cl)cc32)[C@H](O)[C@@H]1O`, the IC50 is 75 µM.

Molecule `CCCNc1nc2cc(Cl)c(Cl)cc2n1[C@@H]1O[C@H](CO)[C@@H](O)[C@H]1O` gave an IC50 of more than 100 µM.

Molecule `C[C@H]1O[C@@H](n2c(Br)nc3cc(Cl)c(Cl)cc32)[C@H](O)[C@@H]1O` yielded an IC50 of more than 100 µM.

As for `OC[C@H]1O[C@H](n2c(Br)nc3cc(Cl)c(Cl)cc32)[C@@H](O)[C@H]1O` (stereo in doubt; 4b), the IC50 is more than 100 µM.

Turning to `C[C@@H]1O[C@@H](n2c(Br)nc3cc(Cl)c(Cl)cc32)[C@H](O)[C@@H]1O`, the IC50 was 60 µM.

On to `C[C@@H]1O[C@@H](n2c(Cl)nc3cc(Cl)c(Cl)cc32)[C@H](O)[C@@H]1O`, for which 60 µM corresponded to half-maximal inhibition (IC50).

Regarding `OC[C@H]1O[C@H](n2c(Cl)nc3cc(Cl)c(Cl)cc32)[C@@H](O)[C@H]1O`, the IC50 is more than 100 µM.

`CSc1nc2cc(Cl)c(Cl)cc2n1[C@@H]1O[C@H](CO)[C@@H](O)[C@H]1O` had an IC50 of more than 100 µM.

The next assay concerns Human betaherpesvirus 5. Description: Compound was evaluated for the Yield reduction assays on HCMV virus,. It is filed as functional.
Conditions: not given
The essentials:
as §1
As to `OC[C@H]1O[C@@H](n2c(Cl)nc3cc(Cl)c(Cl)cc32)[C@H](O)[C@@H]1O`, it took 1.4 µM to reach the 90% level (IC90).

The next assay deals with Human betaherpesvirus 5. Description: Compound was evaluated for the Antiviral activity against the AD169 strain of HCMV virus. It is filed as functional, organism-based.
Conditions: not given
The essentials: as §2
The molecule `OC[C@H]1O[C@H](n2c(Br)nc3cc(Cl)c(Cl)cc32)[C@@H](O)[C@H]1O` (stereo in doubt; 4b) came in with an IC50 of 4.2 µM.

Staying with this assay, now noted: Human betaherpesvirus 5.
With `OC[C@H]1O[C@@H](n2c(Cl)nc3cc(Cl)c(Cl)cc32)[C@H](O)[C@@H]1O`, it took 2.6 µM to reach half-maximal inhibition (IC50).

`CCCNc1nc2cc(Cl)c(Cl)cc2n1[C@@H]1O[C@H](CO)[C@@H](O)[C@H]1O` displayed an IC50 of 32 µM.

For the molecule `OC[C@H]1O[C@H](n2c(Cl)nc3cc(Cl)c(Cl)cc32)[C@@H](O)[C@H]1O`, the IC50 was determined as 9 µM.

The next assay has as its system Human betaherpesvirus 5. Description: Compounds was evaluated for the Antiviral activity against the AD169 strain of HCMV virus.
Conditions: not given
It is filed as functional, organism-based. The method, boiled down:
as §2
Take `OC[C@H]1O[C@@H](n2c(Cl)nc3cc(Cl)c(Cl)cc32)[C@H](O)[C@@H]1O`: the IC50 amounted to 1.8 µM.

(Values after ChEMBL document CHEMBL1131342, “Design, synthesis, and antiviral activity of alpha-nucleosides: D- and L-isomers of lyxofuranosyl- and (5-deoxylyxofuranosyl)benzimidazoles” (J Med Chem, 1998).)
